Laboratory results as given in ChEMBL document CHEMBL1157757, “Macrocyclic hexaoxazoles: Influence of aminoalkyl substituents on RNA and DNA G-quadruplex stabilization and cytotoxicity” (Bioorg Med Chem Lett, 2010).

How the values were obtained:
[1] = Cytotoxicity against multidrug-resistant human KBV1 cells expressing MDR1 after 4 days by MTT assay; format: functional, cell-based; details: KB-V1, 96 h
Outline: (§1)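 Growth inhibition in RPMI 8402, KB3-1, MDR1-expressing KBV-1 and BCRP-expressing KBH5.0 cells; IC50 reported as mean of three experiments ± standard deviation.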

[2] = Cytotoxicity against wild type human KB3-1 cells after 4 days by MTT assay; format: functional, cell-based; details: KB 3-1, 96 h; outline: as §1
[3] = Cytotoxicity against multidrug-resistant human KBH5.0 cells expressing BCRP after 4 days by MTT assay; format: functional, cell-based; details: KBH5.0 cell, 96 h; outline: as §1
[4] = Cytotoxicity against human RPMI8402 cells after 4 days by MTT assay; format: functional, cell-based; details: RPMI 8402, 96 h; outline: as §1
[5] = system: Nucleic Acid; assay: Binding affinity to r[AG4CG2-CUG2UCG2AGUG2C] sequence of quadruplex RNA assessed as change in transition temperature at 20 uM in presence of 150 mM K+ ions; format: nucleic-acid assay
Outline: (§2)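 Quadruplex UV melting of hTel DNA or AurA RNA at 5 µM in strand, ligand 20 µM, in 10 mM potassium phosphate pH 7.5 plus 132 mM KCl (150 mM total K+); Ttran from maxima or minima of first-derivative melting profiles; ΔTtran uncertainty 0.5 °C.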

[6] = Cytotoxicity against human RPMI8402 cells; format: functional, cell-based; details: RPMI 8402; outline: as §1
[7] = system: Nucleic Acid; assay: Binding affinity to human G-quadruplex d[T2G3(T2AG3)3A] DNA assessed as change in transition temperature at 20 uM in presence of 150 mM K+ ions; format: nucleic-acid assay; outline: as §2

Compound | IC50 [1] [nM] | IC50 [2] [nM] | IC50 [3] [nM] | IC50 [4] [nM] | ΔTm [5] [°C] | IC50 [6] [nM] | ΔTm [7] [°C]
CC(=O)NCCC[C@@H]1NC(=O)c2coc(n2)-c2coc(n2)-c2coc(n2)[C@H](CCCNC(C)=O)NC(=O)c2coc(n2)-c2coc(n2)-c2coc1n2 | > 10000 | > 10000 | > 10000 | > 10000 | – | – | –
CC(C)[C@@H]1NC(=O)c2coc(n2)-c2coc(n2)-c2coc(n2)[C@H](C(C)C)NC(=O)c2coc(n2)-c2coc(n2)-c2coc1n2 [HEXAOXAZOLE DIVALINE] | 7700 | 350 | 450 | 540 | 19.5 | 540 | 11.5
CC(=O)NCCCC[C@@H]1NC(=O)c2coc(n2)-c2coc(n2)-c2coc(n2)[C@H](CCCCNC(C)=O)NC(=O)c2coc(n2)-c2coc(n2)-c2coc1n2 | > 10000 | 4000 | 4500 | 3300 | – | – | –
CC(C)[C@@H]1NC(=O)c2coc(n2)-c2coc(n2)-c2coc(n2)[C@H](CCN)NC(=O)c2coc(n2)-c2coc(n2)-c2coc1n2 | > 10000 | 2200 | 1200 | 1200 | – | – | –
CC(C)[C@@H]1NC(=O)c2coc(n2)-c2coc(n2)-c2coc(n2)[C@H](CCCN)NC(=O)c2coc(n2)-c2coc(n2)-c2coc1n2 | > 10000 | 800 | 380 | 2500 | – | – | –
NCC[C@@H]1NC(=O)c2coc(n2)-c2coc(n2)-c2coc(n2)[C@H](CCN)NC(=O)c2coc(n2)-c2coc(n2)-c2coc1n2 | > 10000 | > 10000 | > 10000 | > 10000 | – | – | –
CC(C)(C)OC(=O)NCCC[C@@H]1NC(=O)c2coc(n2)-c2coc(n2)-c2coc(n2)[C@H](CCCNC(=O)OC(C)(C)C)NC(=O)c2coc(n2)-c2coc(n2)-c2coc1n2 | > 10000 | 450 | 380 | 1400 | – | – | –
NCCCC[C@@H]1NC(=O)c2coc(n2)-c2coc(n2)-c2coc(n2)[C@H](CCCCN)NC(=O)c2coc(n2)-c2coc(n2)-c2coc1n2 | > 10000 | > 10000 | > 10000 | – | – | – | –
CC(=O)NCC[C@@H]1NC(=O)c2coc(n2)-c2coc(n2)-c2coc(n2)[C@H](CCNC(C)=O)NC(=O)c2coc(n2)-c2coc(n2)-c2coc1n2 | > 10000 | > 10000 | > 10000 | > 10000 | – | – | –
CC(C)[C@@H]1NC(=O)c2coc(n2)-c2coc(n2)-c2coc(n2)[C@H](CCNC(=O)OC(C)(C)C)NC(=O)c2coc(n2)-c2coc(n2)-c2coc1n2 | > 10000 | 290 | 250 | 310 | – | – | –
CC(C)[C@@H]1NC(=O)c2coc(n2)-c2coc(n2)-c2coc(n2)[C@H](CCCN(C)C)NC(=O)c2coc(n2)-c2coc(n2)-c2coc1n2 | > 10000 | 300 | 70 | 230 | – | – | 24
CC(=O)NCCC[C@@H]1NC(=O)c2coc(n2)-c2coc(n2)-c2coc(n2)[C@H](C(C)C)NC(=O)c2coc(n2)-c2coc(n2)-c2coc1n2 | > 10000 | 3400 | 3000 | 2500 | – | – | –
CC(C)[C@@H]1NC(=O)c2coc(n2)-c2coc(n2)-c2coc(n2)[C@H](CCCCN)NC(=O)c2coc(n2)-c2coc(n2)-c2coc1n2 | > 10000 | 3400 | 3000 | 4800 | – | – | –
CC(=O)NCCCC[C@@H]1NC(=O)c2coc(n2)-c2coc(n2)-c2coc(n2)[C@H](C(C)C)NC(=O)c2coc(n2)-c2coc(n2)-c2coc1n2 | > 10000 | 710 | 1900 | 750 | – | – | –
CC(C)[C@@H]1NC(=O)c2coc(n2)-c2coc(n2)-c2coc(n2)[C@H](CCCNC(=O)OC(C)(C)C)NC(=O)c2coc(n2)-c2coc(n2)-c2coc1n2 | > 10000 | 230 | 150 | 290 | – | – | –
NCCC[C@@H]1NC(=O)c2coc(n2)-c2coc(n2)-c2coc(n2)[C@H](CCCN)NC(=O)c2coc(n2)-c2coc(n2)-c2coc1n2 | > 10000 | 6300 | 3100 | > 10000 | – | – | –
CC(=O)NCC[C@@H]1NC(=O)c2coc(n2)-c2coc(n2)-c2coc(n2)[C@H](C(C)C)NC(=O)c2coc(n2)-c2coc(n2)-c2coc1n2 | > 10000 | 450 | 900 | 950 | – | – | –
CC(C)[C@@H]1NC(=O)c2coc(n2)-c2coc(n2)-c2coc(n2)C/C=C/c2coc(n2)-c2coc(n2)-c2coc1n2 | 3500 | 40 | 40 | 30 | – | – | –
CC(C)(C)OC(=O)NCCCC[C@@H]1NC(=O)c2coc(n2)-c2coc(n2)-c2coc(n2)[C@H](CCCCNC(=O)OC(C)(C)C)NC(=O)c2coc(n2)-c2coc(n2)-c2coc1n2 | > 10000 | 250 | 330 | 400 | – | – | –
CC(C)[C@@H]1NC(=O)c2coc(n2)-c2coc(n2)-c2coc(n2)[C@H](CCCCNC(=O)OC(C)(C)C)NC(=O)c2coc(n2)-c2coc(n2)-c2coc1n2 | > 10000 | 300 | 330 | 350 | – | – | –
CC(C)(C)OC(=O)NCC[C@@H]1NC(=O)c2coc(n2)-c2coc(n2)-c2coc(n2)[C@H](CCNC(=O)OC(C)(C)C)NC(=O)c2coc(n2)-c2coc(n2)-c2coc1n2 | > 10000 | 250 | 250 | 350 | – | – | –
CN(C)CCCC[C@@H]1NC(=O)c2coc(n2)-c2coc(n2)-c2coc(n2)[C@H](CCCCN(C)C)NC(=O)c2coc(n2)-c2coc(n2)-c2coc1n2 | > 10000 | 4000 | 3600 | > 10000 | – | – | –
CN(C)CC[C@@H]1NC(=O)c2coc(n2)-c2coc(n2)-c2coc(n2)[C@H](CCN(C)C)NC(=O)c2coc(n2)-c2coc(n2)-c2coc1n2 | > 10000 | 2800 | 650 | 4300 | – | – | –
CN(C)CCC[C@@H]1NC(=O)c2coc(n2)-c2coc(n2)-c2coc(n2)[C@H](CCCN(C)C)NC(=O)c2coc(n2)-c2coc(n2)-c2coc1n2 | > 10000 | 4200 | 3000 | > 10000 | – | – | –
